IC50 data for six compounds are collected here from ChEMBL document CHEMBL1150674, “Trypanocidal diarylheptanoids from Aframomum letestuianum” (J Nat Prod, 2003).

The IC50 is the midpoint of a concentration-inhibition curve. Read a high IC50 as lower potency.

Structures are written as SMILES. Values after ≈ are worked out from the molar mass of the structure shown.

Holding throughout (assay type): functional, organism-based
Experiment [1] deals with Trypanosoma brucei rhodesiense. The experiment can be described thus: Antitrypanosomal activity against Trypanosoma brucei rhodesiense KETRI 243 As 10-3 isolate after 48 hrs. The essentials:
(§1)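 Bloodstream-form trypanosomes were cultured in modified IMDM with 20% horse serum at 37 °C, in 24-well plates inoculated with 10^5 trypanosomes per well. Half the well volume was changed daily. Compounds were dissolved in DMSO, with a final DMSO concentration of at most 0.3%, and tested in duplicate at final concentrations of 0.1–100 µg/mL. Parasites were Coulter-counted at 48 h, and IC50 values were taken from semi-log plots. Each assay was run at least twice.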

For experiment [2], the system named is Trypanosoma brucei brucei. The experiment can be described thus: Antitrypanosomal activity against Trypanosoma brucei brucei Lab110 EATRO after 48 hrs. In short, it runs like this: as §1
Experiment [3] has as its system Trypanosoma brucei rhodesiense. The experiment can be described thus: Antitrypanosomal activity against Trypanosoma brucei rhodesiense KETRI 243 isolate after 48 hrs. The essentials:
as §1

For `O=C(/C=C(O)/C=C/c1ccc(O)cc1)CCc1ccc(O)cc1`, the concentration for half-maximal inhibition (IC50) worked out at 1.3 µg/mL (≈ 4.19 µM) in experiment [1], 2.6 µg/mL (≈ 8.38 µM) in experiment [2] and 2.8 µg/mL (≈ 9.02 µM) in experiment [3].
Regarding `COc1cc(CCC(=O)/C=C(O)/C=C/c2ccc(O)cc2)ccc1O` [LETESTUIANIN A], the half-inhibitory concentration (IC50) in experiment [2] is more than 100 µg/mL.
For `COc1cc(/C=C/C(O)=C/C(=O)CCc2ccc(O)c(OC)c2)ccc1O` [LETESTUIANIN B], the IC50 in experiment [1] is more than 100 µg/mL; in experiment [2], 67 µg/mL (≈ 181 µM); in experiment [3], more than 100 µg/mL.
For the compound `O=C(CCc1ccc(O)cc1)CC(=O)CCc1ccc(O)cc1` [LETESTUIANIN C], the half-inhibitory concentration (IC50) in experiment [1] stood at 2.6 µg/mL (≈ 8.32 µM); in experiment [2], 1.4 µg/mL (≈ 4.48 µM); in experiment [3] it was 2.3 µg/mL (≈ 7.36 µM).
For `Nc1nc(N)nc(Nc2ccc([As]3SCC(CO)S3)cc2)n1` (stereo unspecified) [MELARSOPROL], the IC50 in experiment [1] was found to be 0.005 µg/mL; in experiment [2], 0.002 µg/mL; in experiment [3], 0.0005 µg/mL.
As to `N=C(N)c1ccc(OCCCCCOc2ccc(C(=N)N)cc2)cc1` [PENTAMIDINE], the results for the 50% inhibitory concentration (IC50) in experiment [1], in experiment [2] and in experiment [3] were 0.004 µg/mL (≈ 0.0117 µM), 0.0006 µg/mL (≈ 0.00176 µM) and 0.0005 µg/mL (≈ 0.00147 µM), respectively.
